Bioassay records as filed in PubChem BioAssay.
MC4R barr agon – MC4R agonists recruiting beta-arrestin, primary screen, cell-based, luminescence, agonist arm of biased-ligand search. Melanocortin receptor 4 (Homo sapiens), P32245. U2OS MC4R beta-arrestin complementation; percent of melanotan II response, DMSO zero. activation, % at 8.9 µM. 360,000 compounds, 0.98% hits. AID 540308, 2011;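 active = activation above a per-plate cutoff, the mean activation of sample wells on that plate plus 3 SD, cut at about 8% in these data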
HTR2A ag – mouse Htr2a agonists via beta-arrestin recruitment, primary screen, cell-based, luminescence. 5-hydroxytryptamine receptor 2A (Mus musculus), P35363. CHO-K1 mHTR2A beta-arrestin complementation; percent of 30 µM serotonin response. activation, % at 7.6 µM. 360,000 compounds, 0.66% hits;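 active = activation above a run cutoff, the mean activation of all tested compounds plus 3 SD, cut at about 14% in these data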
MC4R antag cAMP – MC4R antagonists of cAMP signaling, primary screen, cell-based, TR-FRET, antagonist arm of biased-ligand search; AID 540295, 2011; 360,000 compounds, 0.48% hits; Melanocortin receptor 4 (Homo sapiens), P32245; MC4R-expressing cells, MTII-stimulated cAMP, LANCE TR-FRET; inhibition, % at 6.5 µM;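 active = inhibition above its plate's cutoff, the mean of tested wells on that plate plus 3 SD, cut at about 29% in these data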
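Assay system: human MC4R-expressing U2OS cells; reagent: Melanotan II stimulation of cells; dosing: 6.5 µM single dose; timing: compound 30 min, challenge 1 h, detection 1 h; signal: TR-FRET cAMP assay; replicates: one well per compound, no replicates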
Beta2AR agonist – beta2AR agonists driving receptor internalization, primary screen, cell-based, FAP fluorogen, flow cytometry; response, % (concentration not given with the values); 340,000 compounds, 0.43% hits; AID 504454, 2011; Beta-2 adrenergic receptor (Homo sapiens), P07550; Am2.2-beta2AR cells;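 active = response above a set limit, near 3 SD of response in nonfluorescent compounds, cut at about 42% in these data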
Target sequence (P07550 whole entry, looked up): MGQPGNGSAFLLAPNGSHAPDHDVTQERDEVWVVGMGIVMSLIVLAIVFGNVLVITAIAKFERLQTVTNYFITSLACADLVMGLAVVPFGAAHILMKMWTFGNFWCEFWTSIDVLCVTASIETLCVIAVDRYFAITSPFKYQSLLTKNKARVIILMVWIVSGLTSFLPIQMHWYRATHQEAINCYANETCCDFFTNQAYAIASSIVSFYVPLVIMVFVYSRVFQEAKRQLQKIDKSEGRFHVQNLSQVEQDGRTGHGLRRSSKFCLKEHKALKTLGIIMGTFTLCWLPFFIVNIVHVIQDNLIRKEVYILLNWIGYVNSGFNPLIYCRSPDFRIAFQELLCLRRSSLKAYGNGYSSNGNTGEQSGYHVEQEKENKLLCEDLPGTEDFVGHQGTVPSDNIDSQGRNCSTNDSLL
TAAR1 ag – human TAAR1 agonists, primary screen, Fluo-8 calcium fluorescence, CHO RD-HGA16 cells. Trace amine-associated receptor 1 (Homo sapiens), Q96RJ0. vehicle wells 0%, saturating PEA agonist 100%. activation, % at 3 µM. 360,000 compounds, 0.99% hits;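 active = activation above the mean activation of all test compounds in the run plus 3 SD, cut at about 38% in these data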
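Repeats: no replicates (n 1) | Material: CHO-derived RD-HGA16 cells with stable Gα16 and human TAAR1 | Technique: Kinetic Fluo-8 calcium fluorescence | Schedule: 17-24 h seeding, 75 min 37 °C dye, 30 min RT | Evaluation: % activation from peak over basal fluorescence ratio, DMSO-to-PEA scaled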
TAAR1 antagonist – human TAAR1 antagonists, primary screen, Fluo-8 calcium fluorescence, CHO RD-HGA16 cells | Trace amine-associated receptor 1 (Homo sapiens), Q96RJ0 | antagonist | inhibition, % at 3 µM | 360,000 compounds, 1.5% hits | AID 624466, 2012;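 active = inhibition above a per-plate cutoff, the mean inhibition of test compounds on that plate plus 3 SD, cut at about 49% in these data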
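test system = CHO RD-HGA16 cells bearing hTAAR1 | replication = singlicate | controls = DMSO-only wells and EC80 β-PEA-stimulated wells | reagent = EC80 β-phenethylamine stimulus | read-out basis = percent inhibition of PEA-evoked calcium signal, max/basal emission ratio | schedule = seeding 17-24 h prior, 75-min 37 °C, 30-min RT dye loading | signal = kinetic Fluo-8 calcium fluorescence measurement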
cAMP nonselect – nonselective cAMP signaling inhibitors, parental cells, counter-screen for MC4R biased antagonist project, cell-based, TR-FRET, U2OS, forskolin, triplicate; shares compounds with MC4R antag cAMP; LANCE TR-FRET; inhibition, % at 6.5 µM; 1,600 compounds, 26% hits;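 active = mean inhibition over triplicates above the low-control well mean plus 3 SD, set per campaign, cut at about 13% in these data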;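 also: signal is single emission at 671 nm which falls as cellular cAMP rises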
MC4R cAMP antag – MC4R cAMP antagonists, retest, confirmation, cell-based, TR-FRET | shares compounds with MC4R antag cAMP | MC4R-expressing cells, MTII-stimulated cAMP | inhibition, % at 6.5 µM | 1,600 compounds, 27% hits | AID 602195, 2012; in the data active = inhibition above about 29%
Numbers stand for hits; n = inactive; x = not tested or not shown. Rows were chosen to be rich in hits. Some 4.3% of all compounds tested hit in one or more screens of this group.

SMILES | MC4R barr agon | HTR2A ag | MC4R antag cAMP | Beta2AR agonist | TAAR1 ag | TAAR1 antagonist | cAMP nonselect | MC4R cAMP antag
COc1ccccc1NC(=O)Cc1csc(NC(=S)Nc2ccccc2)n1 | n | n | n | n | n | n | x | x
CCC(Sc1nc2n[nH]c(C)c2c(=N)n1-c1ccc(C)c(Cl)c1)C(=O)N1CCOCC1 (centres undefined) | n | n | 29.4 | n | x | x | n | 34.6
COc1cc(C(=O)NCC(=O)N/N=C\C(C)=C/c2ccccc2)cc(OC)c1OC | n | n | 30 | n | n | n | n | n
CC1=CC2=NC(=O)/C(=C\c3cccn3CCOc3ccccc3C)C(=N)N2O1 | n | n | n | x | n | n | x | x
Cc1ccc(OC(=O)N(C)C[C@H]2OCc3cn(nn3)CCCC(=O)N([C@@H](C)CO)C[C@@H]2C)cc1 | x | x | x | x | n | n | x | x
Cc1cc(C)c(S(=O)(=O)c2ccc(Cl)cc2)c(Cl)n1 | n | n | n | n | n | n | x | x
NS(=O)(=O)c1ccc(CCNS(=O)(=O)c2ccc(Cl)nc2)cc1 | n | n | 35.0 | n | n | n | 19.3 | n
CN(C)CCNc1cnn(-c2ccccc2)c(=O)c1Cl | n | n | 29 | n | n | n | n | n
C[C@H](CO)N1C[C@H](C)[C@H](CN(C)S(=O)(=O)c2cccs2)Oc2ncc(Br)cc2C1=O | x | x | x | x | n | n | x | x
CC(C)(C)c1ccc(OCCSc2nc3ccccc3n2CC(=O)O)cc1 | n | n | 33.8 | n | n | n | n | n
CC(C)(C)c1ccc(C(=O)Nc2sc3c(c2C(=O)O)CCC3)cc1 | n | n | 30.4 | n | n | n | n | n
CCCCCN1CN(S(=O)(=O)c2cccs2)c2nc3ccccc3nc21 | n | n | n | n | n | n | x | x
COc1cccc(C(=O)N2CCN(c3ccccn3)CC2)c1 | n | n | n | n | n | n | x | x
Cc1cccc(C)c1-n1nnnc1C(c1ccnc2ccccc12)N(C)Cc1ccc(Cl)c(Cl)c1 (centres undefined) | x | n | x | x | n | n | x | x
COC(=O)C[C@H]1C=C[C@H](NC(=O)c2ccccn2)[C@@H](CO)O1 | x | n | x | x | n | n | x | x
CN(c1ccccc1)S(=O)(=O)c1cccc(NC(=O)c2ccncc2)c1 | n | n | n | n | n | n | x | x
CN(CC(=O)Nc1ccccc1Cl)C(=O)c1ccc(N2C(=O)CCC2=O)cc1 | n | n | n | n | n | n | x | x
COC(=O)COc1ccc(S(=O)(=O)N2CCN(c3ccccc3F)CC2)cc1 | n | n | 42 | n | n | n | 14 | 33
O=C(/C=C(\Nc1ccc(Cl)c(Cl)c1)c1ccccc1)c1ccccc1 | x | x | x | x | n | n | x | x
CC(c1ccccc1)N(CCC(c1ccccc1)C1CCOC(C)(C)C1)C(=O)c1ccco1 (centres undefined) | n | n | n | n | n | n | x | x
CCn1cc(CCC(=O)NCc2cccc(OC)c2OC)c2ccccc21 | n | n | 30.9 | n | n | n | n | n
CC(C)(C)OC(=O)NCCCCCNC(=O)c1[nH]cnc1C(=O)Nc1cc(Br)ccc1F | n | n | 33 | x | n | n | n | n
O=C(CN(c1cccc(C(F)(F)F)c1)S(=O)(=O)c1ccc(Cl)c([N+](=O)[O-])c1)NCc1ccc(F)cc1 | n | n | 29.0 | n | n | n | 18.2 | 57.1
O=C(NCCCO)C(=O)NCc1ccccn1 | n | n | 30.0 | n | n | n | n | n
